In ChEMBL document CHEMBL1932938, “From COX-2 inhibitor nimesulide to potent anti-cancer agent: synthesis, in vitro, in vivo and pharmacokinetic evaluation” (Eur J Med Chem, 2012):

Columns and labels:
SK-BR-3 [1] = assay: Cell cycle arrest in human SK-BR-3 cells assessed as accumulation at G1 phase at 5 uM after 24 hrs using propidium iodide staining by FACS analysis; assay type: functional
In short: (§1)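 SKBR-3 cells in RPMI1640 with 10% heat-inactivated FBS at 37 °C and 5% CO₂ were treated for the stated times. Cells were fixed overnight in 70% EtOH at −20 °C, then stained with propidium iodide buffer (38 mM sodium citrate pH 7.5, 69 µM PI, 120 µg/mL RNase A) for 15 min at room temperature in the dark. Up to 1×10⁴ gated cells were analyzed by flow cytometry, giving percent distribution per phase.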

DU-145 = assay: Growth inhibition of human DU145 cells after 48 hrs by SRB assay; assay type: functional
SK-BR-3 [2] = assay: Cell cycle arrest in human SK-BR-3 cells assessed as accumulation at Sub-G1 phase at 5 uM after 24 hrs using propidium iodide staining by FACS analysis; assay type: functional
SK-MEL-28 = assay: Growth inhibition of human SK-MEL-28 cells after 48 hrs by SRB assay; assay type: functional
SK-BR-3 [3] = assay: Cell cycle arrest in human SK-BR-3 cells assessed as accumulation at Sub-G1 phase at 0.25 uM after 3 hrs using propidium iodide staining by FACS analysis; assay type: functional
SK-BR-3 [4] = assay: Cell cycle arrest in human SK-BR-3 cells assessed as accumulation at S phase at 0.10 uM after 3 hrs using propidium iodide staining by FACS analysis; assay type: functional; in short: as §1
SK-BR-3 [5] = assay: Cell cycle arrest in human SK-BR-3 cells assessed as accumulation at G1 phase at 0.10 uM after 12 hrs using propidium iodide staining by FACS analysis; assay type: functional; in short: as §1
SK-BR-3 [6] = assay: Cell cycle arrest in human SK-BR-3 cells assessed as accumulation at G1 phase at 0.10 uM after 6 hrs using propidium iodide staining by FACS analysis; assay type: functional; in short: as §1
BT-549 = assay: Growth inhibition of human BT549 cells after 48 hrs by SRB assay; assay type: functional
SK-BR-3 [7] = assay: Cell cycle arrest in human SK-BR-3 cells assessed as accumulation at G1 phase at 0.25 uM after 3 hrs using propidium iodide staining by FACS analysis; assay type: functional; in short: as §1
T47D = assay: Growth inhibition of human T47D cells after 48 hrs by SRB assay; assay type: functional
[8] = Mean residence time (0 to t) in Sprague-Dawley rat at 20 mg/kg, ip; assay type: ADME, organism-based; design: dose 20 mg/kg, route intraperitoneal; conditions: in vivo
In short: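 Male Sprague–Dawley rats (300–350 g, n=3), fasted overnight with water allowed. Single 20 mg/kg i.p. dose in PBS with 0.1% Tween80 and 20% DMSO. Blood taken from saphenous and femoral veins into heparinized tubes at 0, 0.25, 0.5, 1, 2, 4, 8 and 24 h. Plasma quantified by LC-MS/MS (MRM, 483.3→404.3) after tert-butyl methyl ether/hexane extraction. Parameters derived non-compartmentally.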

SK-BR-3 [9] = assay: Cell cycle arrest in human SK-BR-3 cells assessed as accumulation at S phase at 0.25 uM after 6 hrs using propidium iodide staining by FACS analysis; assay type: functional
CAKI-1 = assay: Growth inhibition of human Caki1 cells after 48 hrs by SRB assay; assay type: functional
Mus musculus = assay: Toxicity in BALB/c athymic nu/nu mouse xenografted with human HT-29 cells assessed as effect on body weight at 5 mg/kg/day, ip administered 5 times per week for 3 weeks; assay type: organism-based; design: route intraperitoneal; conditions: in vivo, 504 h
In short: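 BALB/c nu/nu mice, three per group, each inoculated s.c. with HT29 cells in Matrigel at two sites. Dosing began once tumors reached about 200 mm³: 5 mg/kg/d i.p., five times weekly for three weeks, in sesame oil with 1% DMSO. Controls received vehicle only. Body weight was recorded weekly.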

SK-BR-3 [10] = assay: Cell cycle arrest in human SK-BR-3 cells assessed as accumulation at S phase at 5 uM after 18 hrs using propidium iodide staining by FACS analysis; assay type: functional
SK-MEL-5 = assay: Growth inhibition of human SK-MEL-5 cells after 48 hrs by SRB assay; assay type: functional
ACHN = assay: Growth inhibition of human ACHN cells after 48 hrs by SRB assay; assay type: functional
SK-BR-3 [11] = assay: Cell cycle arrest in human SK-BR-3 cells assessed as accumulation at S phase at 0.10 uM after 12 hrs using propidium iodide staining by FACS analysis; assay type: functional; in short: as §1
MDA-MB-231 = assay: Growth inhibition of human MDA-MB-231 cells after 48 hrs by SRB assay; assay type: functional
SK-BR-3 [12] = assay: Cell cycle arrest in human SK-BR-3 cells assessed as accumulation at Sub-G1 phase at 0.50 uM after 12 hrs using propidium iodide staining by FACS analysis; assay type: functional
SF-295 = assay: Growth inhibition of human SF295 cells after 48 hrs by SRB assay; assay type: functional
SK-BR-3 [13] = assay: Cell cycle arrest in human SK-BR-3 cells assessed as accumulation at G2/M phase at 5 uM after 12 hrs using propidium iodide staining by FACS analysis; assay type: functional; in short: as §1
SK-BR-3 [14] = assay: Cell cycle arrest in human SK-BR-3 cells assessed as accumulation at G1 phase at 0.25 uM after 24 hrs using propidium iodide staining by FACS analysis; assay type: functional; in short: as §1
[15] = AUC (0 to t) in Sprague-Dawley rat at 20 mg/kg, ip; assay type: ADME, organism-based; design: dose 20 mg/kg, route intraperitoneal; conditions: plasma
In short: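 Male Sprague–Dawley rats (300–350 g), n=3, fasted overnight with water available, given a single 20 mg/kg i.p. dose in PBS with 0.1% Tween80 and 20% DMSO. Blood drawn into heparinized tubes at 0, 0.25, 0.5, 1, 2, 4, 8 and 24 h. Plasma measured by LC-MS/MS against an internal standard. Parameters from non-compartmental analysis.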

OVCAR-3 = assay: Growth inhibition of human OVCAR3 cells after 48 hrs by SRB assay; assay type: functional
SK-MEL-2 = assay: Growth inhibition of human SK-MEL-2 cells after 48 hrs by SRB assay; assay type: functional
OVCAR-5 = assay: Growth inhibition of human OVCAR5 cells after 48 hrs by SRB assay; assay type: functional
[16] = read-out: LC50 (the source's name)

Cc1ccc(C)c(COc2cc(NC(=O)c3ccc4c(c3)OCO4)ccc2N(C)S(C)(=O)=O)c1
Activity (SK-BR-3 [1]): 31.87% | growth inhibition (GI) (DU-145): Dose-dependent effect | GI50 (DU-145; DU-145, 48 h): 159 nM | TGI (DU-145; DU-145, 48 h): 457 nM | CC50 (DU-145; DU-145, 48 h, read-out: LC50 (the source's name)): > 100000 nM | Activity (SK-BR-3 [2]): 27.62% | growth inhibition (GI) (SK-MEL-28): Dose-dependent effect | GI50 (SK-MEL-28; SK-MEL-28, 48 h): 692 nM | TGI (SK-MEL-28; SK-MEL-28, 48 h): > 100000 nM | CC50 (SK-MEL-28; SK-MEL-28, 48 h, read-out: LC50 (the source's name)): > 100000 nM | Activity (SK-BR-3 [3]): 3.23% | Activity (SK-BR-3 [4]): 17.2% | Activity (SK-BR-3 [5]): 73.14% | Activity (SK-BR-3 [6]): 71.43% | growth inhibition (GI) (BT-549): Dose-dependent effect | GI50 (BT-549; BT-549, 48 h): 656 nM | TGI (BT-549; BT-549, 48 h): > 100000 nM | CC50 (BT-549; BT-549, 48 h, read-out: LC50 (the source's name)): > 100000 nM | Activity (SK-BR-3 [7]): 69.63% | GI50 (T47D): 682 nM | TGI (T47D): > 100000 nM | growth inhibition (GI) (T47D): Dose-dependent effect | CC50 (T47D; [16]): > 100000 nM | MRT last [8]: 6 h | Activity (SK-BR-3 [9]): 14.95% | growth inhibition (GI) (CAKI-1): Dose-dependent effect | TGI (CAKI-1; CAKI-1, 48 h): > 100000 nM | CC50 (CAKI-1; CAKI-1, 48 h, read-out: LC50 (the source's name)): > 100000 nM | Activity (Mus musculus): Non-toxic | Activity (SK-BR-3 [10]): 6.73% | growth inhibition (GI) (SK-MEL-5): Dose-dependent effect | GI50 (SK-MEL-5; SK-MEL-5, 48 h): 253 nM | TGI (SK-MEL-5; SK-MEL-5, 48 h): 1650 nM | CC50 (SK-MEL-5; SK-MEL-5, 48 h, read-out: LC50 (the source's name)): 34100 nM | GI50 (ACHN): 687 nM | TGI (ACHN): > 100000 nM | growth inhibition (GI) (ACHN): Dose-dependent effect | CC50 (ACHN; [16]): > 100000 nM | Activity (SK-BR-3 [11]): 8.17% | growth inhibition (GI) (MDA-MB-231): Dose-dependent effect | GI50 (MDA-MB-231; MDA-MB-231, 48 h): 256 nM | TGI (MDA-MB-231; MDA-MB-231, 48 h): 926 nM | CC50 (MDA-MB-231; MDA-MB-231, 48 h, read-out: LC50 (the source's name)): > 100000 nM | Activity (SK-BR-3 [12]): 6.36% | growth inhibition (GI) (SF-295): Dose-dependent effect | GI50 (SF-295; SF-295, 48 h): 98.3 nM | TGI (SF-295; SF-295, 48 h): 626 nM | CC50 (SF-295; SF-295, 48 h, read-out: LC50 (the source's name)): > 100000 nM | Activity (SK-BR-3 [13]): 20.54% | Activity (SK-BR-3 [14]): 41.27% | AUC(0-t) [15]: 16300 ng·h/mL | growth inhibition (GI) (OVCAR-3): Dose-dependent effect | TGI (OVCAR-3; OVCAR-3, 48 h): 166 nM | growth inhibition (GI) (SK-MEL-2): Dose-dependent effect | GI50 (SK-MEL-2; SK-MEL-2, 48 h): 89.7 nM | TGI (SK-MEL-2; SK-MEL-2, 48 h): 616 nM | CC50 (SK-MEL-2; SK-MEL-2, 48 h, read-out: LC50 (the source's name)): > 100000 nM | growth inhibition (GI) (OVCAR-5): Dose-dependent effect | GI50 (OVCAR-5; OVCAR-5, 48 h): 538 nM | TGI (OVCAR-5; OVCAR-5, 48 h): > 100000 nM
